Published values collected from several papers.
Each line is one published result; the experiments were not run side by side.
Target: Glucocorticoid receptor (NR3C1, Homo sapiens, UniProt P04150)
Sequence (P04150 1-777, as in one of the studies): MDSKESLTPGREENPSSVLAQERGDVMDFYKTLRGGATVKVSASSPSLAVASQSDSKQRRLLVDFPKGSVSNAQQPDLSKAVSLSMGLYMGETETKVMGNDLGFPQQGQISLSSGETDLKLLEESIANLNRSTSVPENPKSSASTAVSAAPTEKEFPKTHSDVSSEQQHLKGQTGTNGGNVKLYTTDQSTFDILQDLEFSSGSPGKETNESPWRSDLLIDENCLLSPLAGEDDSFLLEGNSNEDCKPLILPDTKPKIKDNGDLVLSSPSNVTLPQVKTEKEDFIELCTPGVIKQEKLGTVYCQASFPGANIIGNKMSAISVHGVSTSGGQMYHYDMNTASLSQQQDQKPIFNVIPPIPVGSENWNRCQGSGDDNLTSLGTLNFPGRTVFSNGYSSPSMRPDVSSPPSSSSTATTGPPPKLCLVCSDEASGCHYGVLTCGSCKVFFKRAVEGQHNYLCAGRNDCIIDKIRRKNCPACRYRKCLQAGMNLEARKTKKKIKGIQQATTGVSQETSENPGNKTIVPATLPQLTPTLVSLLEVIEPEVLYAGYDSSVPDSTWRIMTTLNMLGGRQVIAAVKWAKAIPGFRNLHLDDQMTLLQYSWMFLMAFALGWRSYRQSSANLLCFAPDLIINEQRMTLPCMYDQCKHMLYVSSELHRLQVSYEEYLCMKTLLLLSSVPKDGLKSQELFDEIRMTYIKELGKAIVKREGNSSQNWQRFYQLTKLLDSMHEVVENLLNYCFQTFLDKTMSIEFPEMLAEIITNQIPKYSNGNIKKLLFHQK

SMILES | test | conditions | quantity | value
CC(C)N1CCC[C@H]1CNC(=O)c1cn(C2CCCC2)c(=O)c2c1c1ccccc1n2C | ligand displacement, radioligand | 10 µM | inhibition | 1%
Nc1ncc(-c2nc(N3CCOCC3)nc(N3CCOCC3)n2)c(C(F)F)n1 | cell-free assay, radioligand | 10 µM | remaining signal | 105%
COCc1c(-c2cc3cc(C)cc(OC)c3s2)c2c(N)ncnn2c1CN1CCNC(=O)C1 | ligand displacement, radioligand | 10 µM | inhibition | -1%
c1ccc(C(NCCNC(c2ccccc2)c2ccccc2)c2ccccc2)cc1 | cell-free assay | 10 µM | inhibition | 6%
CN(CCN1CCC(OC(=O)Nc2ccccc2-c2ccccc2)CC1)C(=O)c1ccc(CN2CCC(C(N)=O)CC2)cc1 | ligand displacement, radioligand | 1 µM | inhibition | -8%
O=C(Nc1cccnn1)N1CCN([C@@H]2CCOc3cc(C(F)(F)F)ccc32)CC1 | cell-free assay | 20 µM | inhibition | 4%
C[C@H](C(=O)N[C@H]1COc2ccccc2[C@@H]1S(C)(=O)=O)c1ccc(F)cc1 | cell-free assay | 10 µM | inhibition | 14%
Clc1ccc2c(C3CCN(CCc4c[nH]c5ccccc45)CC3)c[nH]c2c1 | ligand displacement, radioligand | 10 µM | inhibition | 7%
